Assay results taken from ChEMBL document CHEMBL5715938, “The protein kinase Cbeta-selective inhibitor, Enzastaurin (LY317615.HCl), suppresses signaling through the AKT pathway, induces apoptosis, and suppresses growth of human colon cancer and glioblastoma xenografts” (Cancer Res, 2005).
Active and inactive are the calls of the source. The calls are words filed in the database; no cut-off is given here.

Legend:
U-87 MG [1] = test: Inhibition of ERK in human U-87 MG cells at 1 micromol/L measured upto 4 hrs by Western blotting analysis; assay type: cell-based; conditions: dose 1.0 µmol/L
How it was run: (§1)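 Cultured tumor cells treated with 1 μmol/L drug; lysates in cell extraction buffer with protease inhibitors, western blotted with phospho-specific antibodies (pGSK3β Ser9, pAKT Thr308, phospho-ERK) alongside total GSK3β/AKT.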

HCT-116 [2] = test: Induction of apoptosis in human HCT-116 cells assessed as increase in apoptotic cells incubated for 72 hrs by TUNEL staining based analysis (reference value: 2%); assay type: functional; conditions: dose 4 µmol/L, at 4 µM
Homo sapiens = species on record: Homo sapiens; test: Inhibition of p70S6K (unknown origin) at 1 micromol/L relative to control; conditions: dose 1.0 µmol/L
How it was run: (§2)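 Commercial kinase profiler panel run to the provider's protocol, with the compound tested at 1 µmol/L. Activity is expressed as percent of kinase activity without compound.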

[3] = target: Protein kinase C zeta type (Homo sapiens) (UniProt Q05513); test: Inhibition of PKCzeta (unknown origin) at 1 micromol/L relative to control; conditions: dose 1.0 µmol/L; how it was run: as §2
Chain of Protein kinase C zeta type (Homo sapiens) (Q05513 whole entry): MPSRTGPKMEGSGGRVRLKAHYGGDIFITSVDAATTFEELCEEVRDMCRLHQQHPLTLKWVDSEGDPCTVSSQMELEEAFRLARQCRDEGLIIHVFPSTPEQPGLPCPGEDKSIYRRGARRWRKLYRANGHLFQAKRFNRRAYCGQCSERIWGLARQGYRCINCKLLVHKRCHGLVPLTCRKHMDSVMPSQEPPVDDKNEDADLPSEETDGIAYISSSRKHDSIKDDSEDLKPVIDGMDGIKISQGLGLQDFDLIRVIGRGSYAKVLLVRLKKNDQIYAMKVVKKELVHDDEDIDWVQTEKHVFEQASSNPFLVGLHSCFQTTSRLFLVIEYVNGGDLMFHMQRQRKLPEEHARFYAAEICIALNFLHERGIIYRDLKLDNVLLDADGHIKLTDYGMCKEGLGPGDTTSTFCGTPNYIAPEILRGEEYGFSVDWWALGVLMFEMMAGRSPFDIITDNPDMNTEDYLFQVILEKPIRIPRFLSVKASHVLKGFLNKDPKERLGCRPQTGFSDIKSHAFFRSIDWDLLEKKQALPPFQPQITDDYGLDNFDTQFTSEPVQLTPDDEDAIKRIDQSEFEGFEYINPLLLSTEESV

T47D = test: Antiproliferative activity against human T47D cells assessed as reduction in cell growth upto 10 uM measured after 6 days by propidium iodide staining based analysis; assay type: functional; conditions: time 6.0 day
How it was run: (§3)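 ATCC-sourced lines grown without antibiotics; 1,000 cells/well in 1% FBS medium, refed ±drug on days 1 and 4 over a 6-day course. On day 7, propidium iodide (10 μg/mL in D-PBS) read after 30 min for nonviable cells, plate frozen at -80°C 2 h, thawed and reread; proliferative index = postfreeze minus prefreeze signal.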

U-87 MG [4] = test: Antitumor activity against human U-87 MG cells xenografted in athymic nude mouse assessed as reduction in GSK3beta phosphorylation at serine 9 residue at 75 mg/kg, po administered twice daily measured after 2 to 8 hrs by ELISA method relative to control; assay type: functional, U-87MG ATCC; parameters: scale not given: the % may be the effect or the level left; conditions: time 2-8 hrs
How it was run: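 U87MG-bearing nude mice, 75 mg/kg twice daily by gavage; on day 21 tumors harvested 2, 4 or 8 h post-dose, lysates measured by pGSK3β Ser9 ELISA versus vehicle tumors; Dunnett's method, ANOVA.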

HCT-116 [5] = test: Antitumor activity against human HCT-116 cells xenografted in athymic nude mouse assessed as reduction in GSK3beta phosphorylation at serine 9 residue at 75 mg/kg, po administered twice daily measured after 12 hrs by Western blotting analysis; assay type: functional, organism-based
ACHN = test: Antiproliferative activity against human ACHN cells assessed as reduction in cell growth upto 10 uM measured after 6 days by propidium iodide staining based analysis; assay type: functional; conditions: time 6.0 day; how it was run: as §3
[6] = target: Protein kinase C epsilon type (Homo sapiens) (UniProt Q02156); test: Inhibition of PKCepsilon (unknown origin) at 1 micromol/L relative to control; conditions: dose 1.0 µmol/L; how it was run: as §2
Chain of Protein kinase C epsilon type (Homo sapiens) (Q02156 whole entry): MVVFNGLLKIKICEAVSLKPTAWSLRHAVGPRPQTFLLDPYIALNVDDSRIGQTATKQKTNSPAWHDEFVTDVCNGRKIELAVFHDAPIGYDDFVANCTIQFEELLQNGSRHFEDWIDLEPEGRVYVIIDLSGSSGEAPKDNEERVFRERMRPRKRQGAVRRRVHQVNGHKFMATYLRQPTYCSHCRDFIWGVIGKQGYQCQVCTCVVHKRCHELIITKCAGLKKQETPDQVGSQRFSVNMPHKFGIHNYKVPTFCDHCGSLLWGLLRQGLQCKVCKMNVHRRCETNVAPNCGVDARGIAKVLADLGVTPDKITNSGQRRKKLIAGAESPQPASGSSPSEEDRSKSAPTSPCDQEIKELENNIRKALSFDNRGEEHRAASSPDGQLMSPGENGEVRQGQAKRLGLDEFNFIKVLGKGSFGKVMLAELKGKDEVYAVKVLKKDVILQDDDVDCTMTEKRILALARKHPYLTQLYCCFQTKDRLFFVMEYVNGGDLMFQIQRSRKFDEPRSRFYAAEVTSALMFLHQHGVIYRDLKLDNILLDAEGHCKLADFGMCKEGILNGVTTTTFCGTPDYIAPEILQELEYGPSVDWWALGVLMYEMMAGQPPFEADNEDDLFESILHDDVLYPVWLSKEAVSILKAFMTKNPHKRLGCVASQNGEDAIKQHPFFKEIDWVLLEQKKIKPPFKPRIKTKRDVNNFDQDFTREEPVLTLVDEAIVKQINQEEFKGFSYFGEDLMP

[7] = target: Serine/threonine-protein kinase AKT (Homo sapiens) (UniProt P31751+Q9Y243+P31749); test: Inhibition of AKT phosphorylation at Thr308 residue in human HCT-116 cells at 1 micromol/L upto 4 hrs by Western blotting analysis; assay type: cell-based; conditions: dose 1.0 µmol/L; how it was run: as §1
Chain of Serine/threonine-protein kinase AKT (Homo sapiens) (P31749 whole entry, looked up): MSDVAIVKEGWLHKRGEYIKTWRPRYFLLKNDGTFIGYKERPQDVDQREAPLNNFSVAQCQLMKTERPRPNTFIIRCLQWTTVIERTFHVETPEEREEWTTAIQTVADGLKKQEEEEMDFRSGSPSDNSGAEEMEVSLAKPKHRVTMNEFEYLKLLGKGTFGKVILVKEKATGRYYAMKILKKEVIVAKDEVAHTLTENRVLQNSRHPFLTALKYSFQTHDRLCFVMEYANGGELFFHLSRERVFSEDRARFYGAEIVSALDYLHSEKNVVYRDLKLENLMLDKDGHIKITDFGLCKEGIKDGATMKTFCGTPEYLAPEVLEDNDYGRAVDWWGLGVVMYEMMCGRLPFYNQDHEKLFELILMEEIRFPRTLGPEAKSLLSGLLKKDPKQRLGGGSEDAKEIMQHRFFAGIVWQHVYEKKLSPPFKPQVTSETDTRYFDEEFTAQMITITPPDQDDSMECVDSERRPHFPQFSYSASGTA
Chain of Serine/threonine-protein kinase AKT (Homo sapiens) (P31751 whole entry, looked up): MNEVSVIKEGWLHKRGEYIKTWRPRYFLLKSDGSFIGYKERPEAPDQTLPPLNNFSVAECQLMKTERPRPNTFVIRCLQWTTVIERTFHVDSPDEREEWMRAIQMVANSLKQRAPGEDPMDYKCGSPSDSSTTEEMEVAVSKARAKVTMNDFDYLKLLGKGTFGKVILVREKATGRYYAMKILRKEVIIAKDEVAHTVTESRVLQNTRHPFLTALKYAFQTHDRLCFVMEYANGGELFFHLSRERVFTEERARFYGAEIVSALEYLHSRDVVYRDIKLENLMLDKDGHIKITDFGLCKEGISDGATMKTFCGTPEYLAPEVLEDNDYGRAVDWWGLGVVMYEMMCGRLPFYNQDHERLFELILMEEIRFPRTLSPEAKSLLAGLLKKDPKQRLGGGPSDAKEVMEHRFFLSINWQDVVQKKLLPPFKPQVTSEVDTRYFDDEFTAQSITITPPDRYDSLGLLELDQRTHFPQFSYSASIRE
Chain of Serine/threonine-protein kinase AKT (Homo sapiens) (Q9Y243 whole entry, looked up): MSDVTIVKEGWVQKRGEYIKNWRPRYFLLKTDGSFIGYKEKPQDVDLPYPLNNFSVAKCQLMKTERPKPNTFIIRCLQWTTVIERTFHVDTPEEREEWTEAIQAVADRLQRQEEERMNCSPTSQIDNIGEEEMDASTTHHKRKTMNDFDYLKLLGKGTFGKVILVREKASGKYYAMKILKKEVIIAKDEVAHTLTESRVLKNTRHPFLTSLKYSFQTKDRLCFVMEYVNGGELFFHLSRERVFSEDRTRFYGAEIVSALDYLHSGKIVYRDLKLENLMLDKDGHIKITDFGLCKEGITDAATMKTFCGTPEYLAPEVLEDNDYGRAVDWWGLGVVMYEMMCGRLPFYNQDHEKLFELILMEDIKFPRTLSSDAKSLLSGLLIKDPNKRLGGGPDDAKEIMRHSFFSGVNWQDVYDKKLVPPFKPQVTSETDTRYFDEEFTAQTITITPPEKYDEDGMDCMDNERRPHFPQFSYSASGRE

[8] = target: Protein kinase C gamma type (Homo sapiens, UniProt P05129); test: Inhibition of recombinant human PKCgamma using myelin basic protein as substrate incubated for 60 mins in presence of […] and ATP by microbeta scintillation counter analysis
How it was run: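 Radiometric filter-plate assay with recombinant human PKCγ (128 pmol/L) phosphorylating myelin basic protein (0.25 mg/mL). Buffer: 90 mmol/L HEPES pH 7.5, 5 mmol/L MgCl2, 100 µmol/L CaCl2, phosphatidylserine, diacylglycerol, 0.001% Triton X-100, 4% DMSO, 30 µmol/L ATP plus 32P-ATP. Enzyme added to start; ran 60 min at room temperature; H3PO4 quench; phosphocellulose capture. IC50 from a three-variable logistic fit to a 10-point series, 1–2,000 nmol/L.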

HCT-116 [9] = test: Antitumor activity against human HCT-116 cells xenografted in athymic nude mouse assessed as reduction in GSK3beta phosphorylation at serine 9 residue at 75 mg/kg, po administered twice daily measured after 2 to 4 hrs by ELISA method relative to control; assay type: functional; parameters: scale not given: the % may be the effect or the level left; conditions: time 2-4 hrs
How it was run: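 HCT116-bearing nude mice, 75 mg/kg by gavage; tumors and PBMCs harvested 0.5, 2, 4, 8 h post-dose, n = 5 per time point. PBMCs from five mice pooled via CPT tube. Lysates assayed by pGSK3β Ser9 immunometric ELISA (tumor 400–600 μg, PBMC 50–100 μg protein/well); percent of vehicle control, Dunnett/ANOVA.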

NCI-H460 = test: Antiproliferative activity against human NCI-H460 cells assessed as reduction in cell growth upto 10 uM measured after 6 days by propidium iodide staining based analysis; assay type: functional; conditions: time 6.0 day; how it was run: as §3
[10] = target: RAC-beta serine/threonine-protein kinase (Homo sapiens) (UniProt P31751); test: Inhibition of PKBbeta (unknown origin) at 1 micromol/L relative to control; conditions: dose 1.0 µmol/L; how it was run: as §2
Chain of RAC-beta serine/threonine-protein kinase (Homo sapiens) (P31751 whole entry): as the sequence (P31751 whole entry, looked up) above

[11] = Antitumor activity against human HCT116 cells implanted in athymic nude mouse assessed as reduction in GSK3beta phosphorylation at serine 9 residue at 75 mg/kg, po administered twice daily measured after 2 to 4 hrs by ELISA method relative to control; parameters: scale not given: the % may be the effect or the level left; conditions: time 2-4 hrs
[12] = target: Mitogen-activated protein kinase 1 (Homo sapiens) (UniProt P28482); test: Inhibition of MAPK1 (unknown origin) at 1 micromol/L relative to control; conditions: dose 1.0 µmol/L
Chain of Mitogen-activated protein kinase 1 (Homo sapiens) (P28482 whole entry): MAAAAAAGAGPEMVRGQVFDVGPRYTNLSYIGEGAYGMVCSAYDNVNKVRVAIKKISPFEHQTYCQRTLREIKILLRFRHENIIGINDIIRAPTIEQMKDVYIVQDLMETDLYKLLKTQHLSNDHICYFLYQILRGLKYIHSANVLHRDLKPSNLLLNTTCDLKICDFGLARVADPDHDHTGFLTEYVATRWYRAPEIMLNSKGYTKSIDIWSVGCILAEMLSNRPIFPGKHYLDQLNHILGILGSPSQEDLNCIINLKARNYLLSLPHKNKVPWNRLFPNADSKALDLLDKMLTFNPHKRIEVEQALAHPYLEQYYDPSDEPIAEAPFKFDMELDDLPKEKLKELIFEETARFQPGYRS
How it was run: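 Upstate Kinase Profiler panel at 1 μmol/L drug, run per provider; data expressed as percent of kinase activity without drug.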

SMILES: Cl.Cn1cc(C2=C(c3cn(C4CCN(Cc5ccccn5)CC4)c4ccccc34)C(=O)NC2=O)c2ccccc21 [ENZASTAURIN HYDROCHLORIDE]
- inhibition (U-87 MG [1]): inactive
- Activity (HCT-116 [2]): >50%
- % control activity (Homo sapiens): 52%
- % control activity [3]: 47%
- Activity (T47D): inactive
- Activity (U-87 MG [4]): >50%
- Activity (HCT-116 [5]): inactive
- Activity (ACHN): inactive
- % control activity [6]: 9%
- inhibition [7]: Active
- IC50 [8]: 83 nM
- Activity (HCT-116 [9]): >60%
- Activity (NCI-H460): inactive
- % control activity [10]: 100%
- Activity [11]: >60%
- % control activity [12]: 114%
